Reference: PMC4094378 (European journal of medicinal chemistry, 2014)

How the values were obtained:
HeLa cells = experiment: Cell growth inhibitory activity; assay type: cell-based, human; settings: read-out: IC50 HeLa; 72 h, MTT; mean ± SE
Method in brief: (§1)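 Jurkat, CEM and SEM cells were grown in RPMI-1640, and HeLa, MCF-7, HT-29 and LoVo in DMEM, each with 10% FBS and penicillin/streptomycin. Wells got 8 × 10^3 cells and were preincubated 18 h at 37 °C in 5% CO2. Test compound from a 10 mM DMSO stock was diluted in medium (final DMSO ≤0.25%) and applied for 72 h. Read-out was MTT. IC50 is the concentration giving 50% inhibition of proliferation, from dose–response curves of ≥3 independent experiments, mean ± SE.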

HT-29 cells = experiment: Cell growth inhibitory activity; assay type: cell-based, human; settings: read-out: IC50 HT-29; 72 h, MTT; mean ± SE
Method in brief: as §1

LoVo cells = experiment: Cell growth inhibitory activity; assay type: cell-based, human; settings: read-out: IC50 LoVo; 72 h, MTT; mean ± SE
Method in brief: as §1

CEM cells = experiment: Cell growth inhibitory activity; assay type: cell-based, human; settings: read-out: IC50 CEM; 72 h, MTT; mean ± SE
Method in brief: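 Human T-cell leukemia cells grown in RPMI-1640 with 10% FBS, penicillin G 115 units/mL and streptomycin 115 μg/mL. 8 × 10^3 cells/well were preincubated 18 h at 37 °C, 5% CO2, then exposed to graded compound concentrations in complete medium from 10 mM DMSO stocks (final DMSO ≤0.25%) for 72 h at 37 °C. Viability was read by MTT, and IC50 is the concentration inhibiting proliferation by 50%.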

Jurkat cells = experiment: Cell growth inhibitory activity; assay type: cell-based, human; settings: read-out: IC50 Jurkat; 72 h, MTT; mean ± SE
Method in brief: as §1

SEM cells = experiment: Cell growth inhibitory activity; assay type: cell-based, human; settings: read-out: IC50 SEM; 72 h, MTT; mean ± SE
Method in brief: as §1

MCF-7 cells = experiment: Cell growth inhibitory activity; assay type: cell-based, human; settings: read-out: IC50 MCF-7; 72 h, MTT; mean ± SE
Method in brief: as §1

[1] = system: panel of seven human cancer cell lines; experiment: Antiproliferative activity across the panel of seven cancer cell lines; assay type: cell-based; settings: 4′-methoxy replaced by 4′-ethoxy
Method in brief: as §1

Substance: 2-Bromo-N-(4-{(1E)-3-oxo-3-[(4-ethoxyphenyl)amino] prop-1-en-1-yl}phenyl)-acrylamide [4j]
- IC50 (HeLa cells): 2 ± 0.13 µM
- IC50 (HT-29 cells): 3.4 ± 0.3 µM
- IC50 (LoVo cells): 0.85 ± 0.03 µM
- IC50 (CEM cells): 0.098 ± 0.033 µM
- IC50 (Jurkat cells): 0.93 ± 0.12 µM
- IC50 (SEM cells): 0.18 ± 0.04 µM
- IC50 (MCF-7 cells): 5.5 ± 1 µM
- fold reduction in activity vs 4i [1]: 2–4 fold
